The MIC is the smallest concentration in the dilution series that meets the test's criterion for growth inhibition.

Activity, MIC and Ratio data for two molecules are collected here from ChEMBL document CHEMBL4673214, “Synthesis and antibacterial bioactivities of cationic deacetyl linezolid amphiphiles” (Eur J Med Chem, 2018).

Activity calls are given as the source filed them.

The subject of assay [1] is Escherichia coli. Put plainly: Bactericidal activity against early exponential phase of Escherichia coli ATCC 25922 at 6X MIC measured after 6 hrs by time-kill kinetic assay. The class given is functional, organism-based. An outline of the steps:
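An overnight culture was diluted 1:10,000 in MHB and shaken at 225 rpm and 37 °C for 2 h (early exponential phase), then exposed to compound. Samples taken at intervals were centrifuged, resuspended in PBS, plated as tenfold dilutions on MHA and incubated overnight at 37 °C. CFU/mL were counted. Biological replicates were run.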

The test system of assay [2] is Escherichia coli. As to the kind of experiment: Antibacterial activity against Escherichia coli ATCC 25922 assessed as reduction in bacterial growth incubated 16 to 20 hrs by CLSI-based broth microdilution method. The conditions noted are these: time 16-20 hrs. The class given is functional. The essentials: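 Broth microdilution following CLSI, in cation-adjusted Mueller-Hinton broth. Inoculum from a 4-6 h culture (~10^8 CFU/mL), diluted to ~10^6 CFU/mL. Water stocks were serially diluted in MHB (256 to 0.5 µg/mL) and mixed 1:1 with the inoculum. Plates ran 16-20 h at 37 °C. MIC was read visually. Each concentration was tested in duplicate, and the experiment was repeated at least twice.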
On the technique in general: In broth dilution the organism is exposed to a series of concentrations in liquid medium.

The subject of assay [3] is Escherichia coli. Put plainly: Resistance ratio of compound MIC for Escherichia coli ATCC 25922 after 20 passages to compound MIC for Escherichia coli ATCC 25922 after 16 to 20 hrs by CLSI-based broth microdilution method. It counts as functional. An outline of the steps: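 Serial passaging: after each 24 h MIC assay, cells grown at 1/2 MIC were transferred and the MIC assayed again, for 20 passages. Done with S. aureus, E. coli and MRSA. MIC plotted against days of passage. Experiment repeated twice.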

Consider `CO[C@@]1(NC(=O)[C@H](C(=O)O)c2ccc(O)cc2)C(=O)N2C(C(=O)O)=C(CSc3nnnn3C)CO[C@@H]21`, for which the outcome in the assay on Escherichia coli [1] was inactive.
In the case of COLISTIN, the MIC in the assay on Escherichia coli [2] is 0.5 µg/mL. The Ratio in the assay with Escherichia coli [3] came to 32.
